What was measured:
[1] = Concentration which reduces the cell viability by 50% (CEM-SS / MT-4); type: functional; conditions: Homo sapiens
Method in brief: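 Cytotoxicity measured on uninfected CEM-SS or MT-4 cells by MTT assay in the same experiment as the antiviral test, with cells cultured with graded compound concentrations for 5 days. Formazan read as OD at 540 nm. CC50 is the concentration reducing viability by 50%, calculated from a median effect plot. Means of at least two separate experiments.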

MT4 = assay: Effective concentration required to achieve 50% inhibition of HIV-1 multiplication in human T-4 lymphoblastoid cell line MT-4 IIIB; type: functional, cell-based
Method in brief: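 MT-4 cells infected with 50 TCID50 of HIV-1 IIIB and allowed 30 min adsorption, then washed. Cells were cultured with graded compound concentrations for 5 days. Protection from virus-induced cytopathogenicity was read by MTT reduction to formazan (OD 540 nm). IC50 was taken from a median effect plot. Means of at least two separate experiments.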

CEM-SS = assay: Effective concentration required to achieve 50% inhibition of HIV-1 multiplication in human T-4 lymphoblastoid cell line CEM-SS/LAI; type: functional, cell-based
Method in brief: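 CEM-SS cells infected with 100 TCID50 of HIV-1 Lai and allowed 30 min adsorption, then free virus was washed off. Cells were cultured with graded compound concentrations for 5 days. Virus production was read as reverse transcriptase activity of virions in culture supernatants. IC50 was taken from a median effect plot. Means of at least two separate experiments.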

SMILES | IC50 (CEM-SS) [µM] | CC50 [1] [µM] | IC50 (MT4) [µM]
Cc1c(Sc2ccccc2)n(COCCNC(=O)CCP(=O)(O)O)c(=O)[nH]c1=O | > 10 | > 1 | > 10
Cc1c(Sc2ccccc2)n(COCCNC(=O)CNCP(=O)(O)O)c(=O)[nH]c1=O | > 100 | > 1 | > 100
CCc1c(Sc2ccccc2)n(COCc2ccccc2)c(=O)[nH]c1=O |  |  | 0.0059
Cc1c(Sc2ccccc2)n(C/C=C/c2cc3ccccc3o2)c(=O)[nH]c1=O | > 1 | > 1 | > 1
Cc1c(Sc2ccccc2)n(COCCI)c(=O)[nH]c1=O | 2.2 | > 1 | > 10
CCc1c(Sc2cc(C)cc(C)c2)n(COCc2ccccc2)c(=O)[nH]c1=O |  |  | 0.0032
Cc1c(Sc2ccccc2)n(COCCNC(=O)CCCl)c(=O)[nH]c1=O | 11.4 | > 1 | 40
Cc1c(Sc2ccccc2)n(COCCN2CCOCC2)c(=O)[nH]c1=O | > 100 | > 1 | > 100
Cc1c(Sc2ccccc2)n(C/C=C/C2CCCCC2)c(=O)[nH]c1=O | > 1 | > 1 | > 1
Cc1c(Sc2ccccc2)n(COCCN(C(=O)c2ccccc2)C(=O)c2ccccc2)c(=O)[nH]c1=O | > 1 | > 1 | > 1
Cc1c(Sc2ccccc2)n(COCCNC(=O)c2ccccc2)c(=O)[nH]c1=O | > 10 | > 1 | > 10
Cc1c(Sc2ccccc2)n(COCCN2CCNCC2)c(=O)[nH]c1=O | > 10 | > 1 | > 10
Cc1c(Sc2ccccc2)n(COCCN)c(=O)[nH]c1=O | 31 | > 1 | 
Cc1c(Sc2ccccc2)n(C/C=C/c2ccc([N+](=O)[O-])s2)c(=O)[nH]c1=O | > 1 | > 1 | > 1
Cc1c(Sc2ccccc2)n(COCCN(CC#N)CC#N)c(=O)[nH]c1=O | 27.5 | > 1 | > 100
Cc1c(Sc2ccccc2)n(COCCN(c2ccccc2)c2ccccc2)c(=O)[nH]c1=O | 8.75 | > 1 | > 10
Cc1c(Sc2ccccc2)n(COCCSc2ccccc2)c(=O)[nH]c1=O | > 1 | > 1 | 

Continued by falling IC50 (CEM-SS), values first:

IC50 (CEM-SS) [µM] | SMILES | CC50 [1] [µM] | IC50 (MT4) [µM]
2 | Cc1c(Sc2ccccc2)n(COCCO)c(=O)[nH]c1=O [HEPT] | > 1 | 11
1 | Cc1c(Sc2ccccn2)n(COCCSc2ccccc2)c(=O)[nH]c1=O | > 1 | > 1
0.94 | CCc1c(Sc2ccccc2)n(C/C=C/c2ccc([N+](=O)[O-])s2)c(=O)[nH]c1=O | > 1 | > 1
0.83 | Cc1c(Sc2ccccc2)n(COCCSc2ccccn2)c(=O)[nH]c1=O | > 1 | > 1
0.76 | Cc1c(Sc2ccccc2)n(COCCBr)c(=O)[nH]c1=O | > 1 | 2.8
0.44 | Cc1c(Sc2ccccn2)n(COCCSc2ccccn2)c(=O)[nH]c1=O | > 1 | 8
0.33 | Cc1c(Sc2ccccc2)n(C/C=C/c2ccco2)c(=O)[nH]c1=O | > 1 | > 1
0.23 | Cc1c(Sc2ccccc2)n(C/C=C/c2ccccc2)c(=O)[nH]c1=O | > 1 | 2.5
0.15 | Cc1c(Sc2ccccc2)n(C/C=C/c2cccnc2)c(=O)[nH]c1=O | > 1 | 0.1
0.14 | Cc1c(Sc2ccccc2)n(C/C=C/c2cccs2)c(=O)[nH]c1=O | > 1 | > 1
0.09 | Cc1c(Sc2ccccc2)n(COCc2ccccc2)c(=O)[nH]c1=O | > 1 | 0.74
0.055 | Cc1c(Sc2ccccc2)n(COCCNc2ccccc2)c(=O)[nH]c1=O | > 1 | 1
0.038 | CCc1c(Sc2ccccc2)n(C/C=C/c2cc3ccccc3o2)c(=O)[nH]c1=O | > 1 | > 1
0.031 | CCc1c(Sc2cc(C)cc(C)c2)n(C/C=C/c2ccccc2)c(=O)[nH]c1=O | > 1 | 
0.028 | CCc1c(Sc2cc(C)cc(C)c2)n(C/C=C/c2cccs2)c(=O)[nH]c1=O | > 1 | 0.04
0.016 | CCc1c(Sc2ccccc2)n(C/C=C/c2ccccc2)c(=O)[nH]c1=O | > 1 | 0.19
0.01 | CCc1c(Sc2cc(C)cc(C)c2)n(C/C=C/c2ccco2)c(=O)[nH]c1=O | > 1 | 0.04
0.008 | CCc1c(Sc2ccccc2)n(C/C=C/c2cccs2)c(=O)[nH]c1=O | > 1 | 0.08
0.008 | CCc1c(Sc2ccccc2)n(C/C=C/c2ccco2)c(=O)[nH]c1=O | > 1 | 0.17

From ChEMBL document CHEMBL1130323, “Synthesis and anti-HIV activity of novel N-1 side chain-modified analogs of 1-[(2-hydroxyethoxy)methyl]-6-(phenylthio)thymine (HEPT)” (J Med Chem, 1997)
